≈ marks a conversion by molar mass, not a printed value.
Assays:
Mycobacterium kansasii [1] = assay: Antimycobacterial activity against Mycobacterium kansasii 6509/96 after 14 days by microdilution method; type: functional; details: 6509/96, 336 h
Procedure, shortened: (§1)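 Dilution micromethod for MIC; compounds added to medium as DMSO solutions. Each strain also inoculated onto Löwenstein–Jensen medium to control inoculum sterility and growth. Strain 6509/96 is a clinical isolate; CNCTC strains from the Czech national type culture collection.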

Mycobacterium kansasii [2] = assay: Antimycobacterial activity against Mycobacterium kansasii 6509/96 after 21 days by microdilution method; type: functional; details: 6509/96, 504 h; procedure, shortened: as §1
Mycobacterium kansasii [3] = assay: Antimycobacterial activity against Mycobacterium kansasii CNCTC My 235/80 after 21 days by microdilution method; type: functional; details: CNCTC My 235/80, 504 h; procedure, shortened: as §1
HUVEC = assay: Antiproliferative activity against HUVEC after 72 hrs by using methylene blue staining; type: cell-based; details: human
Procedure, shortened: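 HUVEC in culture medium with ultraglutamine, gentamicin, 10% heat-inactivated FBS, 37 °C. Harvested in log phase by trypsinization; about 10,000 cells/well. Compounds in DMSO, diluted in DMEM, incubated 72 h at 37 °C, 5% CO2. Cells then glutaraldehyde-fixed, stained with 0.05% methylene blue for 15 min, eluted with 0.33 N HCl, OD 660 nm. GI50 taken at 50% intersection versus untreated control.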

[4] = test system: Mycobacterium tuberculosis; assay: Antimycobacterial activity against Mycobacterium tuberculosis CNCTC My 331/88 after 14 days by microdilution method; type: functional; details: CNCTC My 331/88, 336 h
Procedure, shortened: (§2)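 MIC determined by a dilution micromethod. Strains came from the Czech National Collection of Type Cultures, Prague. Compounds were added to the medium as DMSO solutions. Each inoculum was also plated in parallel on Löwenstein–Jensen medium to check its sterility and growth. The M. avium strain is identical with ATCC 25291 and resistant to INH.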

HeLa = assay: Cytotoxicity against human HeLa cells after 72 hrs by using methylene blue staining; type: functional, cell-based
Procedure, shortened: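 HeLa cells in RPMI 1640 with supplements, preincubated 48 h without compound. Compound dilutions were then applied to subconfluent monolayers for 72 h at 37 °C, 5% CO2. Cells were glutaraldehyde-fixed, stained with 0.05% methylene blue, eluted with 0.33 N HCl and read at OD 660 nm. CC50 taken at 50% intersection versus negative control.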

[5] = test system: Mycobacterium tuberculosis; assay: Antimycobacterial activity against Mycobacterium tuberculosis CNCTC My 331/88 after 21 days by microdilution method; type: functional; details: CNCTC My 331/88, 504 h; procedure, shortened: as §2
K562 = assay: Antiproliferative activity against human K562 cells after 72 hrs by celltiter-blue assay; type: functional, cell-based
Procedure, shortened: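 K-562 grown in RPMI 1640 with ultraglutamine, gentamicin, 10% heat-inactivated FBS at 37 °C; about 10,000 cells/well. Compounds dissolved in DMSO and diluted in DMEM, incubated 72 h at 37 °C, 5% CO2. Viability read by CellTiter-Blue resazurin reduction. GI50 taken where the dose-response curve crosses 50% of untreated control.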

Mycobacterium kansasii [6] = assay: Antimycobacterial activity against Mycobacterium kansasii CNCTC My 235/80 after 14 days by microdilution method; type: functional; details: CNCTC My 235/80, 336 h; procedure, shortened: as §1
Mycobacterium avium [7] = assay: Antimycobacterial activity against Mycobacterium avium CNCTC My 330/88 after 14 days by microdilution method; type: functional; details: CNCTC My 330/88, 336 h; procedure, shortened: as §2
Mycobacterium avium [8] = assay: Antimycobacterial activity against Mycobacterium avium CNCTC My 330/88 after 21 days by microdilution method; type: functional; details: CNCTC My 330/88, 504 h; procedure, shortened: as §2

SMILES: O=c1oc2ccc(Cl)cc2c(=S)n1Cc1ccccc1
- MIC (Mycobacterium kansasii [1]): 4 µM (≈ 1.22 µg/mL)
- MIC (Mycobacterium kansasii [2]): 4 µM (≈ 1.22 µg/mL)
- MIC (Mycobacterium kansasii [3]): 8 µM (≈ 2.43 µg/mL)
- Activity (HUVEC): Toxic
- MIC [4]: 1 µM (≈ 0.304 µg/mL)
- Activity (HeLa): Toxic
- MIC [5]: 2 µM (≈ 0.608 µg/mL)
- Activity (K562): Toxic
- MIC (Mycobacterium kansasii [6]): 8 µM (≈ 2.43 µg/mL)
- MIC (Mycobacterium avium [7]): 4 µM (≈ 1.22 µg/mL)
- MIC (Mycobacterium avium [8]): 8 µM (≈ 2.43 µg/mL)
